Sampled rows, rich in hits. Any-hit rate of the full collection: about 10%.
PMI activator – increases human mannose-6-phosphate isomerase activity; AID 1214; P34949; activation factor at 20 µM; purified human PMI, coupled resazurin fluorescence, 20 min; active compounds read high; 1 = vehicle control, 0 substrate-free wells; hit rate 0.005% among 190,000;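 active = activation factor of 2 or more at 20 µM, relative to plate controls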
Target sequence (P34949 whole entry, looked up): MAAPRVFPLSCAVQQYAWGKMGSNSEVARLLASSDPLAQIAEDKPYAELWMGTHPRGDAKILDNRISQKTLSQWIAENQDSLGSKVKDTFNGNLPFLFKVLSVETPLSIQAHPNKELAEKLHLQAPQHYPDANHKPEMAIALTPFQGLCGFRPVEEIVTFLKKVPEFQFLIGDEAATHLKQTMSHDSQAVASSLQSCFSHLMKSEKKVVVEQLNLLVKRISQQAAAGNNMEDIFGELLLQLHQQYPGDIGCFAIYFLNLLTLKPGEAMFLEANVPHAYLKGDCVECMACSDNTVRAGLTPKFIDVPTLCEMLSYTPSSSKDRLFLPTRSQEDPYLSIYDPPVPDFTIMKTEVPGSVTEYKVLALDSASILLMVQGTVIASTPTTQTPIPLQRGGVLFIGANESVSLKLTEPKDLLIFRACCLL
WT yeast gro inh – growth inhibition of WT yeast, mitochondrial fusion screen; mitochondrial fusion phenotypic screen, WT strain; inhibition, % at 10 µM; hit rate 2.1% among 190,000; in the data active = inhibition above about 58%; tested in S. cerevisiae
PMI act satM6P – activators of human phosphomannose isomerase at near-saturating mannose 6-phosphate. P34949. coupled PMI enzyme assay, resazurin fluorescence, 20 min; active compounds read high; 1 = untreated enzyme, 0 = substrate-free blank. activation factor at 20 µM. hit rate 0.34% among 190,000. AID 1216;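 active = activation factor of 2 or more at 20 µM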
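Material: human phosphomannose isomerase with PGI, G6PDH, diaphorase coupling enzymes; amount: PMI at 15 ng/mL final; also added: Mannose-6-phosphate 1.0 mM (near-saturating) plus 0.22 mM NADP+; incubation: enzyme reaction with compound 20 min at room temperature; signal: resorufin fluorescence (Ex 544/Em 590 nm) from resazurin via diaphorase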
Lmaj promast – reduces viability of Leishmania major promastigotes; resazurin fluorescence viability; AID 1063; hit rate 9% among 200,000; inhibition, % at 10 µM; in the data active = inhibition above about 50%;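 also: promastigotes grown with compound for 44 hours at 28 °C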
Diaph act CS – diaphorase activation or chemical reduction counter-screen; hit rate 0.005% among 190,000; Diaphorase/resazurin coupled assay, resorufin fluorescence, 16 min; active compounds read high; 1 = vehicle wells, 0 = NADH-free wells; AID 1229; activation factor at 20 µM;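 active = diaphorase activity raised at least twofold by the compound at 20 µM; inactive = activation factor below 2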
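test system = bacterial diaphorase enzyme (C. kluyveri) | quantity = enzyme 0.07 U/mL final | reagent = NADH substrate 0.114 mM plus resazurin dye 0.1 mM, final | incubation = 16 min enzyme reaction, ambient temperature | buffer or medium = HEPES pH 7.4 buffer with MgCl2 and Tween 20 | signal = fluorescence of resorufin, 544 nm excitation, 590 nm emission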
A number is an active result; 0 = inactive; - = not tested or not shown.

SMILES	PMI activator	WT yeast gro inh	PMI act satM6P	Lmaj promast	Diaph act CS
COC(=O)c1ccccc1OCCN1CCCCCC1	0	0	0	0	0
NC(=O)CN1C(=O)C(O)(CC(=O)/C=C\C=C\c2ccccc2)c2ccccc21 (centres undefined)	0	0	0	0	0
O=C1S/C(=C\c2ccc(O)c([N+](=O)[O-])c2)C(=O)N1c1ccccc1Cl	0	79.6	0	0	0
C/C(=N\NC(=O)Cn1ccc(C(F)(F)F)n1)c1ccco1	0	0	0	0	0
COc1ccc(/C=C/C(=O)N(C)c2ccccc2C(=O)O)cc1	0	0	0	0	0
Fc1ccc(C2CCCCN2Cc2nc(CC3CC3)no2)cc1 (centres undefined)	0	0	0	0	0
COc1cccc(OCc2nnc(SCC(=O)NCc3ccco3)n2CCc2ccccc2)c1	0	0	0	91.2	0
COc1ccc2nc(NC(=O)CNS(=O)(=O)c3cccs3)sc2c1	0	0	0	89	0
Cc1ccc(C(=O)C(c2ccccc2)N2Cc3ccccc3C2=N)cc1 (centres undefined)	0	70	0	99	0
Cc1nc([N+](=O)[O-])c(Br)n1CC(=O)c1ccc(Cl)cc1	0	0	0	99	0
O=C(CN(CC1CCCO1)C(=O)CCC(=O)Nc1ccccn1)NCc1ccccc1 (centres undefined)	0	0	0	0	0
Cc1ccc(S(=O)(=O)N2CCOCC2)cc1C(=O)OCC(=O)N1c2ccccc2NC(=O)C1(C)C	0	0	0	0	0
Cc1nnc(-c2ccccc2)nc1N(C)C	0	0	0	0	0
O=c1cc(C(Cl)(Cl)Cl)oc2c1ccc1ccccc12	0	78.2	0	98.3	0
O=C(/C=C/c1ccccc1)N1CCN(CC(O)COc2ccccc2)CC1 (centres undefined)	0	0	0	78.5	0
CC1CCCCN1C(=S)Nc1ccc2nc3n(c(=O)c2c1)CCCCC3 (centres undefined)	0	0	0	58.7	0
O=C(NCC1CCCO1)C(=O)NCC(c1ccco1)N1CCN(c2ccccc2)CC1 (centres undefined)	0	0	0	0	0
COc1cc(CN2CCNC(=O)C2CC(=O)O)cc(OC)c1 (centres undefined)	0	0	0	0	0
c1ccc(C[n+]2cccc3c4ccccc4ccc32)cc1	0	0	0	97.2	0
O=C(NCC1CCCO1)C(c1ccc(F)cc1)N(C(=O)Cn1nnc(-c2ccc(F)cc2)n1)c1cccc(O)c1 (centres undefined)	0	0	0	0	0
COc1cc(/C=C(/C(=O)c2cccs2)c2nc3ccccc3[nH]2)cc(OC)c1O	0	0	0	100	0
CCOC(=O)C1CCCN(C(=O)c2cnn3c(C(F)(F)F)cc(-c4ccccc4)nc23)C1 (centres undefined)	0	0	0	52	0
NS(=O)(=O)c1cc(C(=O)N2CCc3ccccc32)c(Cl)cc1Cl	0	0	0	0	0
CCCCC(=O)Nc1cc(-c2nc3ncccc3o2)ccc1C	0	0	0	99	0
COC(=O)Nc1ccc(S(=O)(=O)N2CCCC(C(=O)NC3CCS(=O)(=O)C3)C2)cc1 (centres undefined)	0	0	0	58	0
SMILES	PMI activator	WT yeast gro inh	PMI act satM6P	Lmaj promast	Diaph act CS
CC(C)c1nc2ccc(NC(=O)C3CCCCC3)cc2[nH]1	0	0	0	0	0
CC1=C(C#N)C(c2cccnc2)C2=C(CC(c3ccc(Cl)cc3)CC2=O)N1 (centres undefined)	0	0	0	100	0
O=C(/C=C/c1ccco1)Nc1nc(-c2ccccc2)cs1	0	0	0	0	0
O=C(CN1/C(=C(/O)c2ccccc2)C(=O)c2ccccc2S1(=O)=O)c1ccccc1	0	64	0	0	0
COc1ccccc1N(CC(=O)NCCSc1ccc(Cl)cc1)S(C)(=O)=O	0	0	0	0	0
CCOc1cc(CNCc2cccnc2)ccc1OCC(=O)NC(C)(C)C	0	0	0	83.1	0
O=c1cc(N2CCCCC2)c(-c2ccccc2)nn1Cc1ccc(F)cc1	0	83	0	0	0
COC(=O)c1c(N2C(=O)[C@H]3[C@@H](C2=O)[C@]2(C(=O)Nc4ccc(C)cc42)N2CCC[C@@H]32)sc(C)c1C	0	0	0	0	0
Clc1cccc(N/N=C/c2ccc(N3CCOCC3)cc2)c1	0	0	2.3	83	0
CCc1nnc(NC(=O)CSc2ccc(-c3ccccc3OC)nn2)s1	0	0	0	0	0
COc1ccccc1N1CCN(C(=S)Nc2cccc(C)c2)CC1	-	0	-	0	-
Cc1nc2ccc(S(=O)(=O)NCC(=O)Nc3cccc(F)c3)cc2s1	0	0	0	0	0
CCOC(=O)C1CCCN(C(=O)c2cccc(NC(=O)C(CC)CC)c2)C1 (centres undefined)	0	0	0	0	0
Cc1cc(C)cc(NC(=S)NCc2ccc3[nH]c4c(c3c2)CCCC4)c1	0	72	0	0	0
CCc1nnc(NC(=O)c2ccc(S(=O)(=O)N(CC)Cc3ccccc3)cc2)o1	0	63	0	99	0
COc1ccc(/C=N/Nc2ncnc3sc4c(c23)CCCC4)cc1OC	0	0	0	0	0
COC(=O)c1ccc2c(=O)n(CC3CCCO3)c(SCC(=O)NCCc3ccc(S(N)(=O)=O)cc3)nc2c1 (centres undefined)	0	0	0	0	0
O=C(CCc1c[nH]c2ccccc12)NCC(=O)Nc1ccc(F)c(F)c1F	0	0	0	0	0
CCOc1ccc(C(=O)NCCN2CCCC2)cc1	0	0	0	0	0
Cc1nc2ccccn2c1C(=O)N=Nc1c(O)[nH]c2ccccc12	0	0	0	0	0
COc1cc(C(=O)Nc2ccc(Cl)c(C(F)(F)F)c2)cc(OC)c1OC	0	0	0	80	0
Oc1ccccc1CN(Cc1ccco1)CC(O)COCc1ccc(Cl)cc1 (centres undefined)	0	67.5	0	0	0
O=C(Nc1cccc2oc(=O)ccc12)c1ccc([N+](=O)[O-])cc1[N+](=O)[O-]	0	0	0	97.5	0
COc1cc(-c2cc(C(=O)NN3CCN(C)CC3)c3ccccc3n2)cc(OC)c1OC	0	0	0	91	0
COc1cnc(-c2ccccn2)nc1Sc1ccccc1Cl	0	0	0	101	0
SMILES	PMI activator	WT yeast gro inh	PMI act satM6P	Lmaj promast	Diaph act CS
COc1ccc(NS(=O)(=O)c2cc(N/C(=N\S(=O)(=O)c3ccccc3)c3ccc(F)cc3)ccc2Cl)cc1	0	0	0	76	0
O=C(N/N=C/c1ccc(F)cc1)c1sccc1OCc1ccc(F)cc1	0	0	0	88	0
COc1ccc(C(=O)C2CCCN(C(=O)/C=C/c3ccccn3)C2)c(C)c1 (centres undefined)	0	0	0	0	0
Cc1ccc(C(=O)N2CC3(C(C)C)CN(C(=O)c4ccc(C)cc4)CC(C(C)C)(C2)C3=O)cc1	0	0	0	95.4	0
C(=N\NC1=Nc2cccc3cccc1c23)/c1ccccn1	0	68.3	0	100.3	0
O=S(=O)(NC1c2cccc3cccc(c23)C1N1CCNCC1)c1ccc(Cl)cc1 (centres undefined)	0	0	0	100	0
O=C(COc1ccc(Cl)cc1Br)NC(=O)NCc1ccccc1	0	0	0	0	0
CN1CCN(NC(=O)c2cc(S(=O)(=O)N3CCOCC3)c(Cl)cc2Cl)CC1	0	0	0	0	0
Cc1cc(C)n(-c2nc(N(c3ccccc3)c3ccccc3)nc(-n3nc(C)cc3C)n2)n1	0	0	0	54.1	0
COc1cnc(-c2ccccn2)nc1N(C)C	0	0	0	100	0

Assay outcomes deposited in PubChem BioAssay by several laboratories.
